Test results as given in the EternaBench riboswitch data.

Test system: MS2 coat protein
Assay: apparent Kd, MS2 coat protein; higher = weaker binding; RNA-MaP array; FMN 200 µM where present
Procedure, shortened: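 Designs were transcribed by stalled E. coli RNA polymerase on Illumina sequencing-chip clusters. They were titrated with SNAP-549-labelled MS2 coat protein from 0.7 or 1.5 nM, doubling to 3 µM, in 100 mM Tris-HCl pH 7.5, 80 mM KCl, 4 mM MgCl2, BSA, DTT, yeast tRNA and Tween-20, without and then with constant ligand. The apparent Kd is the median of filtered per-cluster fits after normalisation of green signal to red-channel RNA signal and control-cluster median Fmax.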

[1] = designed as: OFF switch for flavin mononucleotide, no ligand
[2] = ligand present: flavin mononucleotide, designed as: OFF switch for flavin mononucleotide
[3] = designed as: ON switch for flavin mononucleotide, no ligand
[4] = ligand present: flavin mononucleotide, designed as: ON switch for flavin mononucleotide

| Sequence | apparent Kd [1] [nM] | apparent Kd [2] [nM] | apparent Kd [3] [nM] | apparent Kd [4] [nM] |
| --- | --- | --- | --- | --- |
| GGUUGGCGAGGAUAUACAUGAGGAUCACCCAUGUGGUCCUGCGAUAGAAUAGCCCUUUGUAGAAGGCGCGGGUC | 44 | 38 | – | – |
| GGUUGGCGAGGAUAUACAUGAGGAUCACCCAUGUGGUCCUGCGGUGGUCUCGCCCUUUGUAGAAGGCGCGGGUC | 35.7 | 30.6 | – | – |
| GGUUGUCAAAGACAACCAUAACGAACAUGAGGAUCACCCAUGUAGGAUAUGCUACUCAAAGAGUAGCAGAAGGACAUGUGCCUU | 37.6 | 326 | – | – |
| GGUUGUCAAAGACAACCAUAACGAACAUGAGGAUCACCCAUGUAGGAUAUGCUUCUCAAAGAGAAGCAGAAGGACAUGUGUCUU | 31.8 | 177 | – | – |
| GGUUGUCAUCGUCAUCCUUUCCGUACAUGAGGAUCACCCAUGUAGGAUAUGCUGCUCUCGGUGUGGCAGAAGGGCGUGUGUCUU | 17 | 18.7 | – | – |
| GGUUGUCAUCGUCAUCCUUUCGGUACAUGAGGAUCACCCAUGUAGGAUAUGCUGCAUUCGAUGUGGCAGAAGGGCGUGUGUGUU | 23.5 | 41 | – | – |
| GGUUUGGGAGGAUAUGGCUUGUUUGACAUGAGGAUCACCCAUGUAAGUGGAUCUUCCGGGCCAGAAGGCUCGGGCC | 104 | 188 | – | – |
| GUAAGUACGAGAGGAUAUUGACAUGAGGAUCACCCAUGUAUUUGGGAGUGUUCACUGAAUUCUUACGAGAAGGCUCGUACAUAC | 218 | 242 | – | – |
| GUACAUGAGCAGAAGGGCAUUUAAUUAGAUUUUUAUGUUGAUCAGAAAUGCAGGAUAUGUUAAACAUGAGGAUCACCCAUGUAC | – | – | 218 | 24.1 |
| GUACCUCAAGUGAGGAUAUGUCAUUACCGGUGAAGAUAGAAGGCACAUGAGGAUCACCCAUGUGUGGCUCCGUC | 23.5 | 95.8 | – | – |
| GUACCUUAUGAGAAGGCGAUCAUAAAACAUGAUCGAGGAUAUCAUGAAAACAUGAGGAUCACCCAUGUAUGGGUAUUAUGGUAC | – | – | 37.3 | 16.7 |
| GUACUACAUGAGGAUCACCCAUGUGAGGAUAUGCGAAUUUCAUCAAAAGAUGAAAUUUGCAGAAGGCACAGUAC | 31.2 | 29 | – | – |
| GUACUGACAGGAUAUACAUGAGGAUCACCCAUGUCCUUAUGCUGACAAAAGUCAGCGAGUAGAAGGGUCUGUAC | 101 | 603 | – | – |
| GUAGCAUACCGAGGAUAUUCACCGGAAACGGAAACAUGAGGAUCACCCAUGUGGCGAAAGCCUUGGGAGAAGGCGGAAUGCUAC | – | – | 195 | 24.5 |
| GUAGCAUACCGAGGAUAUUCAGGGCGUGGAUAUACAUGAGGAUCACCCAUGUGGCGGAAGCCUAGGGAGAAGGCGGAAUGCUAC | – | – | 21.3 | 16.8 |
| GUAGCAUACCGAGGAUAUUCAGGGCGUGGAUAUACAUGAGGAUCACCCAUGUGGCGGAAGCCUAGGGAGAAGGCGGGCUGCUUC | – | – | 24.6 | 19.9 |
| GUAGCAUACCGAGGAUAUUCAUACCGUAAACGGACAUGAGGAUCACCCAUGUGGCGAAAGCCUUGGGAGAAGGCGGAAUGCUAC | – | – | 556 | 30.5 |
| GUAGCAUACGGAGGAUAUGUAGGAUCUACAUGAGGAUCACCCAUGUCAAGGACAGAAGGCCGUAUGCUACAAGAGCGAAAGCUC | – | – | 11.6 | 5.79 |
| GUAGCAUACUGAGGAUAUUCAUACCGGAAACGGACAUGAGGAUCACCCAUGUGGCGAAAGCCUUUGGAGAAGGCAGAAUGCUAC | – | – | 13.7 | 13.7 |
| GUAGCAUAUGAUUUACAUGAGGAUCACCCAUGUAUCAUGGGUAAGGAUAUUGAUGUUAUGUUAAUCAAGAAGGUACUAUGCUAC | – | – | 281 | 18.9 |
| GUAGCAUGCCAAGGAUAUUCAUAUAGUAGGCAAACAUGAGGAUCACCCAUGUAGUGAGAGCCCUGGGAGAAGGUGGGAUGCUAC | – | – | 17.9 | 16.1 |

| Sequence | apparent Kd [1] [nM] | apparent Kd [2] [nM] | apparent Kd [3] [nM] | apparent Kd [4] [nM] |
| --- | --- | --- | --- | --- |
| GUAGCAUUGAGAGGAUAUCCAUAUCCGAAAGGGACAUGAGGAUCACCCAUGUCGCGAAAGCGGUGGGAGAAGGCUCUAUGCUAC | – | – | 4.92 | 5.01 |
| GUAGCUAUCGGAGGAUAUUCAUACCGGAAACGGACAUGAGGAUCACCCAUGUGGCGAAAGCCUUGGGAGAAGGCUGAUAGCUAC | – | – | 257 | 7.37 |
| GUAGCUAUCGGAGGAUAUUCAUACUGGAAACGGACAUGAGGAUCACCCAUGUGGCGAAAGCCUUGGGAGAAGGCCGAUCGCUAC | – | – | 123 | 8.13 |
| GUAGCUGCAGGAUAUCUAUCUUCUGACAUGAGGAUCACCCAUGUACUUACUUGGCUCAGUGGAGAAGGGCAGCGUU | 124 | 84.2 | – | – |
| GUAGGCGACCAGAAGGGUGACAUGAGGAUCACCCAUGUAGAUGUGUUCCCGCUUGGGAGCCGUCCACAGGAUAUGGUUGGUUAU | – | – | 49.9 | 74.5 |
| GUAGGGUCAGGAUAUACGGGCGGGAGGAUGUAUUGUAGUUGGUAGAAGGGACAUGAGGAUCACCCAUGUGAGAA | 34.3 | 30.5 | – | – |
| GUAGUAUUAAGUUCAUAAUAUAGGAUAGAAGGUGAAAAUUUGACAUGAGGAUCACCCAUGUAAUUCAAGGAUAUGUAGUAACUC | – | – | 97.7 | 80.1 |
| GUAGUGUAUGUAGGAUAUGUGAACGAAACGUUCACAGAAGGACAUGAGGAUCACCCAUGUAUUACAGUCAGCAAUCUGACUGUU | 25.7 | 107 | – | – |
| GUAGUGUAUGUAGGAUAUGUGAAGCAAAGCUUCACAGAAGGACAUGAGGAUCACCCAUGUAUUACAGUCAGCAAUCUGACUGUU | 39.8 | 137 | – | – |
| GUAUAUAGUGUGAGGAUAUGCUGGUCCUUGGAUCAGCAGAAGGCACAUGAGGAUCACCCAUGUAGUUUAUUUUG | 18.4 | 65.7 | – | – |
| GUAUGCAUGAGGUAGGAUAUCCAAAACAAAACAUGAGGAUCACCCAUGUAAACAAACAACAAAUGGGAGAAGGACCACAUGUAUAC | – | – | 24.4 | 11.3 |
| GUAUGGAGGGAGAAGGGCUAGGAGGUCCAGCUUAUGUGUGUUGCAACAUGAGGAUCACCCAUGUAGCAGGAUAUCCCUUGUACA | 44.4 | 242 | – | – |
| GUAUGUUAUGAGGAUAUCGGUGAACAUACACAUCGAGAAGGCAUGACAUGAGGAUCACCCAUGUCAAGGAUGAC | 27.4 | 57.8 | – | – |
| GUAUUACAUGAGGAUCACCCAUGUGAGGAUAUCGAUGUAACUAGCAGCGUGCGGGACUCGAGAAGGCACUUGGA | 49.1 | 142 | – | – |
| GUAUUAUAGAUCCAUUUAUUCAACAUGAGGAUCACCCAUGUGCAGGAUAUCGUGUGUUUUAUAUUCGAGAAGGGCAAAUUCAUU | 28.9 | 81.8 | – | – |
| GUAUUGAGAUAAGGAUAUAAGUCUAUGACAUGAGGAUCACCCAUGUGUGUUUUAGAAGGUAUUUCGGUAAUAUUGUUACAGUAA | – | – | 17.7 | 9.95 |
| GUCAGAAGUGCAGGAUAUGCUGAGGCAUUCGCGGCAGAAGGGCACAUGAGGAUCACCCAUGUAGCCGGGUAUUGUACCUUAUCA | 6.36 | 9.16 | – | – |
| GUCAGCUCGUCAGGAUAUACGUCACUGCUUCGGCAGUGUGGUAAGAUCACAUGAGGAUCACCCAUGUAGAAGGGACGAGCUGAC | 13.7 | 252 | – | – |
| GUCAGCUCGUGAGGAUAUACAACACUCCUUCGGCAGUGUAUUAAGAUCACAUGAGGAUCACCCAUGUAGAAGGCACGAGCUGAU | 14.8 | 201 | – | – |
| GUCAGCUCGUGAGGAUAUACAACACUGCUUCGGCAGUGUAUUAAGAUCACAUGAGGAUCACCCAUGUAGAAGGGACGAGCUGAU | 11.8 | 20.7 | – | – |
